ChEMBL document CHEMBL4257474, “Antiproliferative activity of novel isatinyl/indanyl nitrones (INs) as potential spin trapping agents of free radical intermediates” (Medchemcomm, 2018)
Calls of active or inactive are those of the source. The calls are words filed in the database; no cut-off is given here.

How the values were obtained:
[1] = Antioxidant activity assessed as DPPH free radical scavenging at 2.45 x 10^-6mol/L after 10 mins by UV-vis spectrophotometric analysis relative to control; type: functional
In short: (§1)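 Ethanolic DPPH was added to the compound in ethanol at the stated concentration, within a five-level series of 1.15 × 10^-6 to 9.10 × 10^-6 mol L^-1. After 10 min in the dark, absorbance was read at 517 nm against absolute ethanol. Scavenging was expressed as RSA% = [(A0 − Ai)/A0] × 100, with A0 the absorbance without compound. BHT served as reference. Triplicate.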

[2] = Antioxidant activity assessed as DPPH free radical scavenging at 4 x 10^-6mol/L after 10 mins by UV-vis spectrophotometric analysis relative to control; type: functional; in short: as §1
[3] = Antioxidant activity assessed as DPPH free radical scavenging at 6.25 x 10^-6mol/L after 10 mins by UV-vis spectrophotometric analysis relative to control; type: functional; in short: as §1
[4] = Antioxidant activity assessed as DPPH free radical scavenging at 9.10 x 10^-6mol/L after 10 mins by UV-vis spectrophotometric analysis relative to control; type: functional; in short: as §1
[5] = Antioxidant activity assessed as DPPH free radical scavenging after 10 mins by UV-vis spectrophotometric analysis; type: functional
In short: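 DPPH and test compound mixed in ethanol at five concentrations, 1.15 × 10^-6 to 9.10 × 10^-6 mol L^-1. After 10 min in the dark, absorbance at 517 nm was read against ethanol blank. RSA% = [(A0 − Ai)/A0] × 100. EC50 (concentration giving 50% radical inhibition) was derived from the RSA% values. BHT was the reference over the same range. Triplicate.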

[6] = test system: MG-63; experiment: Antiproliferative activity against human MG63 cells after 3 days by MTT assay; type: functional, cell-based; conditions: MG-63, 72 h
In short: (§2)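 Osteosarcoma cells were seeded at 4000 per well 6 h before treatment in medium with 10% FBS, penicillin/streptomycin and 2 mM glutamine, at 37 °C and 5% CO2. Compounds came from 40 mM DMSO stocks and were tested at 3–200 µM for 3 days. MTT was added for 2 h and formazan dissolved in 50% DMF/20% SDS pH 4.7 for 16 h. A570 was read versus untreated control; IC50 calculated. Three independent experiments in triplicate.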

[7] = test system: HOS-TE85; experiment: Antiproliferative activity against human HOSTE85 cells after 3 days by MTT assay; type: functional, cell-based; conditions: HOS-TE85, 72 h; in short: as §2
[8] = test system: K562; experiment: Antiproliferative activity against human K562 cells after 3 days by MTT assay; type: functional, cell-based
In short: (§3)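 K562 leukemia cells were seeded at 20000 cells per mL in medium with 10% FBS, penicillin/streptomycin and 2 mM glutamine, at 37 °C and 5% CO2. Compounds were diluted from 40 mM DMSO stocks and applied at 3–200 µM for 3 days. MTT was added for 2 h, then lysis in 50% DMF/20% SDS pH 4.7 for 16 h, and A570 read. Proliferation was expressed as % of untreated cells; IC50 calculated. Three independent experiments in triplicate.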

[9] = test system: MG-63; experiment: Antiproliferative activity against human MG63 cells at 3 to 200 uM after 3 days by MTT assay; type: functional, cell-based; in short: as §2
[10] = test system: HOS-TE85; experiment: Antiproliferative activity against human HOSTE85 cells at 3 to 200 uM after 3 days by MTT assay; type: functional, cell-based; in short: as §2
[11] = test system: K562; experiment: Antiproliferative activity against human K562 cells at 3 to 200 uM after 3 days by MTT assay; type: functional, cell-based; in short: as §3
[12] = Antioxidant activity assessed as DPPH free radical scavenging at 1.15 x 10^-6mol/L after 10 mins by UV-vis spectrophotometric analysis relative to control; type: functional; in short: as §1

Structure (SMILES) | Activity [1] | Activity [2] | Activity [3] | Activity [4] | EC50 [5] | IC50 [6] | IC50 [7] | Activity [8] | Activity [9] | Activity [10] | Activity [11] | Activity [12] | IC50 ([8]; K562, 72 h)
Cc1cc(C(C)(C)C)c(O)c(C(C)(C)C)c1 [BUTYLATED HYDROXYTOLUENE] | 4.6% | 11.7% | 23% | 27% | 3800 nM |  |  |  |  |  |  |  | 
O=C1Nc2ccc([N+](=O)[O-])cc2/C1=[N+](\[O-])Cc1ccccc1 |  | 60% | 67% | 80% | 1000 nM | 77000 nM | 32000 nM | inactive |  |  |  |  | 
C/[N+]([O-])=C1\CCc2ccccc21 |  | 1.1% | 60% | 78% | 1300 nM |  |  | inactive | inactive | inactive | inactive |  | 
O=C1Nc2ccccc2/C1=[N+](\[O-])c1ccccc1 | 1.2% | 1.2% | 69% | 80% | 1300 nM |  |  | inactive | inactive | inactive | inactive | 1.1% | 
O=C1Nc2ccccc2/C1=[N+](\[O-])Cc1ccccc1 | 1.1% | 1.2% | 1.2% | 78% | 1800 nM | 77000 nM | 32000 nM | inactive |  |  |  | 1.1% | 
CN1C(=O)/C(=[N+](/[O-])Cc2ccccc2)c2ccccc21 | 60% | 68% | 70% | 79% | 600 nM | 77000 nM |  |  |  |  |  | 1.2% | 78000 nM
[O-]/[N+](Cc1ccccc1)=C1/CCc2ccccc21 | 1.2% | 1.3% | 70% | 79% | 1200 nM |  |  | inactive | inactive | inactive | inactive | 1.1% | 
C/[N+]([O-])=C1\C(=O)Nc2ccc([N+](=O)[O-])cc21 |  | 1.1% | 72% | 79% | 1200 nM |  | 32000 nM | inactive |  |  |  |  | 
C/[N+]([O-])=C1\CCc2cc(F)ccc21 |  | 1.1% | 1.2% | 79% | 1800 nM |  |  | inactive | inactive | inactive | inactive |  | 
